Measured values from ChEMBL document CHEMBL4689842, “EUbOPEN Chemogenomics Library wave 1” (2021).

System: Fibroblast
Test: Multiplex assay against human fibroblast
Format: toxicity, cell-based
Summary of the method: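 Four dyes were applied at seeding to live cells: Hoechst33342, BioTracker Green Microtubule Cytoskeleton Dye, MitoTracker Red and Annexin V Alexa Fluor 680. Imaging after compound addition used a CQ1 microscope at 37°C and 5% CO2. CellPathfinder machine-learning gating then sorted cells into Hoechst high-intensity objects or normal cells, normal cells into healthy, pyknosed or fragmented nuclei, and pyknosed cells into mitotic or apoptotic, with tubulin, mitochondrial-mass and membrane-permeability phenotypes given as per cents of healthy-nucleus cells.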

[1] = 12 h, 1 µM, compound concentration 1 uM, replicate 1
[2] = 12 h, 1 µM, compound concentration 1 uM, replicate 2
[3] = 12 h, 10 µM, compound concentration 10 uM, replicate 1
[4] = 12 h, 10 µM, compound concentration 10 uM, replicate 2
[5] = 24 h, 1 µM, compound concentration 1 uM, replicate 1
[6] = 24 h, 1 µM, compound concentration 1 uM, replicate 2
[7] = 24 h, 10 µM, compound concentration 10 uM, replicate 1
[8] = 24 h, 10 µM, compound concentration 10 uM, replicate 2
[9] = 48 h, 1 µM, compound concentration 1 uM, replicate 1
[10] = 48 h, 1 µM, compound concentration 1 uM, replicate 2
[11] = 48 h, 10 µM, compound concentration 10 uM, replicate 1
[12] = 48 h, 10 µM, compound concentration 10 uM, replicate 2

## O=C1N/C(=N/c2ccccc2F)S/C1=C\c1ccc(C(=O)O)cc1
[1]
  Population Apoptotic (%): 68%
  Population Fragmented Nuclei (%): 29%
  Population Healthy Nuclei (%): 37%
  Population Hoechst High Intensity Objects (%): 13%
  Population Membrane Permeable-Phenotype (%): 27%
  Population Mitochondria Different-Phenotype (%): 2%
  Population Mitotic Cells (%): 31%
  Population Normal (%): 86%
  Population Pyknosed Nuclei (%): 32%
  Population Tubulin-Different-Phenotype (%): 19%
  Total Cell Count: 112
[2]
  Population Apoptotic (%): 0%
  Population Fragmented Nuclei (%): 3%
  Population Healthy Nuclei (%): 92%
  Population Hoechst High Intensity Objects (%): 8%
  Population Membrane Permeable-Phenotype (%): 6%
  Population Mitochondria Different-Phenotype (%): 16%
  Population Mitotic Cells (%): 100%
  Population Normal (%): 91%
  Population Pyknosed Nuclei (%): 3%
  Population Tubulin-Different-Phenotype (%): 24%
  Total Cell Count: 66
[3]
  Population Apoptotic (%): 67%
  Population Fragmented Nuclei (%): 29%
  Population Healthy Nuclei (%): 51%
  Population Hoechst High Intensity Objects (%): 60%
  Population Membrane Permeable-Phenotype (%): 36%
  Population Mitochondria Different-Phenotype (%): 6%
  Population Mitotic Cells (%): 32%
  Population Normal (%): 39%
  Population Pyknosed Nuclei (%): 19%
  Population Tubulin-Different-Phenotype (%): 51%
  Total Cell Count: 406
[4]
  Population Apoptotic (%): 44%
  Population Fragmented Nuclei (%): 4%
  Population Healthy Nuclei (%): 81%
  Population Hoechst High Intensity Objects (%): 8%
  Population Membrane Permeable-Phenotype (%): 1%
  Population Mitochondria Different-Phenotype (%): 9%
  Population Mitotic Cells (%): 55%
  Population Normal (%): 91%
  Population Pyknosed Nuclei (%): 14%
  Population Tubulin-Different-Phenotype (%): 9%
  Total Cell Count: 59
[5]
  Population Apoptotic (%): 55%
  Population Fragmented Nuclei (%): 26%
  Population Healthy Nuclei (%): 47%
  Population Hoechst High Intensity Objects (%): 14%
  Population Membrane Permeable-Phenotype (%): 36%
  Population Mitochondria Different-Phenotype (%): 5%
  Population Mitotic Cells (%): 45%
  Population Normal (%): 85%
  Population Pyknosed Nuclei (%): 26%
  Population Tubulin-Different-Phenotype (%): 41%
  Total Cell Count: 89
[6]
  Population Apoptotic (%): 0%
  Population Fragmented Nuclei (%): 7%
  Population Healthy Nuclei (%): 85%
  Population Hoechst High Intensity Objects (%): 5%
  Population Membrane Permeable-Phenotype (%): 5%
  Population Mitochondria Different-Phenotype (%): 10%
  Population Mitotic Cells (%): 100%
  Population Normal (%): 94%
  Population Pyknosed Nuclei (%): 7%
  Population Tubulin-Different-Phenotype (%): 23%
  Total Cell Count: 69
[7]
  Population Apoptotic (%): 65%
  Population Fragmented Nuclei (%): 18%
  Population Healthy Nuclei (%): 63%
  Population Hoechst High Intensity Objects (%): 20%
  Population Membrane Permeable-Phenotype (%): 29%
  Population Mitochondria Different-Phenotype (%): 5%
  Population Mitotic Cells (%): 34%
  Population Normal (%): 79%
  Population Pyknosed Nuclei (%): 18%
  Population Tubulin-Different-Phenotype (%): 33%
  Total Cell Count: 181
[8]
  Population Apoptotic (%): 60%
  Population Fragmented Nuclei (%): 5%
  Population Healthy Nuclei (%): 88%
  Population Hoechst High Intensity Objects (%): 5%
  Population Membrane Permeable-Phenotype (%): 2%
  Population Mitochondria Different-Phenotype (%): 6%
  Population Mitotic Cells (%): 40%
  Population Normal (%): 94%
  Population Pyknosed Nuclei (%): 5%
  Population Tubulin-Different-Phenotype (%): 16%
  Total Cell Count: 73
[9]
  Population Apoptotic (%): 52%
  Population Fragmented Nuclei (%): 35%
  Population Healthy Nuclei (%): 46%
  Population Hoechst High Intensity Objects (%): 19%
  Population Membrane Permeable-Phenotype (%): 20%
  Population Mitochondria Different-Phenotype (%): 0%
  Population Mitotic Cells (%): 47%
  Population Normal (%): 80%
  Population Pyknosed Nuclei (%): 17%
  Population Tubulin-Different-Phenotype (%): 20%
  Total Cell Count: 118
[10]
  Population Apoptotic (%): 50%
  Population Fragmented Nuclei (%): 26%
  Population Healthy Nuclei (%): 71%
  Population Hoechst High Intensity Objects (%): 30%
  Population Membrane Permeable-Phenotype (%): 18%
  Population Mitochondria Different-Phenotype (%): 3%
  Population Mitotic Cells (%): 50%
  Population Normal (%): 69%
  Population Pyknosed Nuclei (%): 1%
  Population Tubulin-Different-Phenotype (%): 33%
  Total Cell Count: 161
[11]
  Population Apoptotic (%): 53%
  Population Fragmented Nuclei (%): 43%
  Population Healthy Nuclei (%): 47%
  Population Hoechst High Intensity Objects (%): 56%
  Population Membrane Permeable-Phenotype (%): 29%
  Population Mitochondria Different-Phenotype (%): 2%
  Population Mitotic Cells (%): 46%
  Population Normal (%): 43%
  Population Pyknosed Nuclei (%): 9%
  Population Tubulin-Different-Phenotype (%): 36%
  Total Cell Count: 370
[12]
  Population Apoptotic (%): 40%
  Population Fragmented Nuclei (%): 23%
  Population Healthy Nuclei (%): 69%
  Population Hoechst High Intensity Objects (%): 15%
  Population Membrane Permeable-Phenotype (%): 16%
  Population Mitochondria Different-Phenotype (%): 0%
  Population Mitotic Cells (%): 60%
  Population Normal (%): 84%
  Population Pyknosed Nuclei (%): 6%
  Population Tubulin-Different-Phenotype (%): 18%
  Total Cell Count: 90
